Source: ChEMBL document CHEMBL1122463, “2,3-dihydro-3-(1-pyrryl)spiro[benzofuran-2,4'-piperidine]s and 2,3-dihydro-3-(1-pyrryl)spiro[benzofuran-2,3'-pyrrolidine]s: novel antihypertensive agents” (1983)
“And” between values parts separate entries of the source, which are not always exact repeats. Equal values may be shown once.

Tests used:
Canis familiaris [1] = assay: Effect of compound at a dose of 10 mg/kg iv, on standard cardiovascular in anesthetized normotensive dogs after administration of carbachol; type: functional, Canis lupus familiaris, Heart
In short: (§1)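 Trachea intubated, artificially respired, bilateral vagotomy. Femoral artery cannulated for BP, femoral vein for drugs. BP and heart rate recorded continuously. Each iv challenge given twice predrug for matched responses and once after test drug. Doses: epinephrine and norepinephrine 0.5 to 1.0 μg/kg; isoproterenol and carbachol 0.25 μg/kg.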

Canis familiaris [2] = assay: Effect of compound at a dose of 10 mg/kg iv, on standard cardiovascular in anesthetized normotensive dogs after administration of epinephrine.; type: functional, Canis lupus familiaris, Heart; in short: as §1
Canis familiaris [3] = assay: Effect of compound at a dose of 10 mg/kg iv, on standard cardiovascular in anesthetized normotensive dogs after administration of isoproterenol.; type: functional, Canis lupus familiaris, Heart; in short: as §1
Canis familiaris [4] = assay: Effect of compound at a dose of 10 mg/kg iv, on standard cardiovascular in anesthetized normotensive dogs before administration of isoproterenol.; type: functional, Canis lupus familiaris, Heart; in short: as §1
Canis familiaris [5] = assay: Effect of compound at a dose of 10 mg/kg iv, on standard cardiovascular in anesthetized normotensive dogs before administration of norepinephrine.; type: functional, Canis lupus familiaris, Heart; in short: as §1
Canis familiaris [6] = assay: Effect of compound at a dose of 10 mg/kg iv, on standard cardiovascular in anesthetized normotensive dogs before administration of tyramine.; type: functional, Canis lupus familiaris, Heart; in short: as §1
Canis familiaris [7] = assay: Hemodynamic effect in sinoaortic- deafferented hypertensive dog measured as mean arterial BP after 0 min of 5 mg/kg dose; type: functional, Canis lupus familiaris
Canis familiaris [8] = assay: Hemodynamic effect in sinoaortic- deafferented hypertensive dog measured as mean arterial BP after 30 min of 5 mg/kg dose; type: functional, Canis lupus familiaris
Canis familiaris [9] = assay: Hemodynamic effect in sinoaortic- deafferented hypertensive dog measured as mean arterial BP after 5 min of 5 mg/kg dose; type: functional, Canis lupus familiaris
Canis familiaris [10] = assay: Hemodynamic effect in sinoaortic- deafferented hypertensive dog measured as mean arterial BP after 60 min of 5 mg/kg dose; type: functional, Canis lupus familiaris
Canis familiaris [11] = assay: Mean arterial BP after administration at a dose of 10 mg/kg iv.; type: functional, Canis lupus familiaris
Canis familiaris [12] = assay: Mean arterial BP before administration at a dose of 10 mg/kg iv.; type: functional, Canis lupus familiaris
Canis familiaris [13] = assay: Hemodynamic effect in sinoaortic- deafferented hypertensive dog measured as heart rate after 0 min of 5 mg/kg dose; type: functional, Canis lupus familiaris
Canis familiaris [14] = assay: Hemodynamic effect in sinoaortic- deafferented hypertensive dog measured as heart rate after 30 min of 5 mg/kg dose; type: functional, Canis lupus familiaris
Canis familiaris [15] = assay: Hemodynamic effect in sinoaortic- deafferented hypertensive dog measured as heart rate after 5 min of 5 mg/kg dose; type: functional, Canis lupus familiaris
Canis familiaris [16] = assay: Hemodynamic effect in sinoaortic- deafferented hypertensive dog measured as heart rate after 60 min of 5 mg/kg dose; type: functional, Canis lupus familiaris
Canis familiaris [17] = assay: Mean Heart rate after. administration at a dose of 10 mg/kg iv.; type: functional, Canis lupus familiaris
Canis familiaris [18] = assay: Mean Heart rate before administration at a dose of 10 mg/kg iv.; type: functional, Canis lupus familiaris
Canis familiaris [19] = assay: Hemodynamic effect in sinoaortic- deafferented hypertensive dog measured as left ventricular pressure after 0 min of 5 mg/kg; type: functional, Canis lupus familiaris, Heart left ventricle
Canis familiaris [20] = assay: Hemodynamic effect in sinoaortic- deafferented hypertensive dog measured as left ventricular pressure after 30 min of 5 mg/kg; type: functional, Canis lupus familiaris, Heart left ventricle
Canis familiaris [21] = assay: Hemodynamic effect in sinoaortic- deafferented hypertensive dog measured as left ventricular pressure after 5 min of 5 mg/kg; type: functional, Canis lupus familiaris, Heart left ventricle
Canis familiaris [22] = assay: Hemodynamic effect in sinoaortic- deafferented hypertensive dog measured as left ventricular pressure after 60 min of 5 mg/kg; type: functional, Canis lupus familiaris, Heart left ventricle
Canis familiaris [23] = assay: Effect of compound at a dose of 10 mg/kg iv, on standard cardiovascular in anesthetized normotensive dogs after administration of norepinephrine.; type: functional, Canis lupus familiaris, Heart; in short: as §1
Canis familiaris [24] = assay: Effect of compound at a dose of 10 mg/kg iv, on standard cardiovascular in anesthetized normotensive dogs after administration of tyramine.; type: functional, Canis lupus familiaris, Heart; in short: as §1
Canis familiaris [25] = assay: Effect of compound at a dose of 10 mg/kg iv, on standard cardiovascular in anesthetized normotensive dogs before administration of carbachol; type: functional, Canis lupus familiaris, Heart; in short: as §1
Canis familiaris [26] = assay: Effect of compound at a dose of 10 mg/kg iv, on standard cardiovascular in anesthetized normotensive dogs before administration of epinephrine.; type: functional, Canis lupus familiaris, Heart; in short: as §1
Rattus norvegicus [27] = assay: hypotensive activity in renal hypertensive rats by using tail-cuff method measured as post drug BP (day/h) after administration of 10 mg/kg dose po;(day/h=2/2); type: functional, Blood
In short: (§2)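 Renal hypertension (modified Grollman) was made in male Sprague-Dawley rats under pentobarbital sodium 50 mg/kg ip. The right kidney was removed, and silk sutures around both poles of the left kidney constricted the parenchyma. After 3 weeks of stabilization, rats with systolic BP >150 mmHg were used. Compounds were given orally. Systolic BP was measured by tail-cuff predose and at the stated day/h after dosing.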

Rattus norvegicus [28] = assay: (§3) Oral hypotensive activity in spontaneously hypertensive rats by using tail-cuff method measured as change in systolic BP at the dose of 10 mg/kg po.; type: functional, Blood
In short: (§4)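 SHR of the Okamoto-Aoki strain, dosed orally every day with compound suspended in distilled water with Tween 80. Systolic pressure was taken by tail-cuff plethysmography on day 1 (predose, 2 h), day 3 (predose, 2 h) and day 5 (predose, 2 and 4 h). Initial BP is the pretreatment systolic pressure, with 4–8 rats per dose in the dose-response screen.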

Rattus norvegicus [29] = assay: hypotensive activity in renal hypertensive rats by using tail-cuff method measured as post drug BP (day/h) after administration of 10 mg/kg dose po;(day/h=3/2); type: functional, Blood; in short: as §2
Rattus norvegicus [30] = assay: (§5) Oral hypotensive activity in spontaneously hypertensive rats by using tail-cuff method measured as change in systolic BP at the dose of 25 mg/kg po.; type: functional, Blood; in short: as §4
Rattus norvegicus [31] = assay: (§6) Oral hypotensive activity in spontaneously hypertensive rats by using tail-cuff method measured as change in systolic BP at the dose of 50 mg/kg po.; type: functional, Blood
In short: (§7)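 Okamoto-Aoki strain spontaneously hypertensive rats. Compounds were suspended in distilled water with Tween 80 and given orally every day at 50, 30, 10 or 3 mg/kg. Systolic BP was measured by tail-cuff plethysmography on day 1 (predose and 2 h), day 3 (predose and 2 h) and day 5 (predose, 2 and 4 h). The screen used 4 rats; dose-response used 4–8 rats per dose.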

Rattus norvegicus [32] = assay: (§8) Oral hypotensive activity in spontaneously hypertensive rats by using tail-cuff method measured as change in systolic BP at the dose of 5 mg/kg po.; type: functional, Blood; in short: as §7
Rattus norvegicus [33] = assay: hypotensive activity in renal hypertensive rats by using tail-cuff method measured as post drug BP (day/h) after administration of 10 mg/kg dose po;(day/h=3/0); type: functional, Blood; in short: as §2
Rattus norvegicus [34] = assay: Hypotensive activity in renal hypertensive rats by using tail-cuff method measured as initial BP at the dose of 10 mg/kg po.; type: functional, Blood
In short: (§9)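 Renal hypertension made in male Sprague-Dawley rats (Grollman modification). Under pentobarbital (50 mg/kg ip), the right kidney was removed and silk sutures tied around both poles of the left kidney to constrict it. After 3 weeks, rats with systolic BP >150 mmHg were used. Compound given po daily to 4 rats. Systolic BP by tail-cuff plethysmography at the listed day/hour after dosing.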

Rattus norvegicus [35] = assay: Hypotensive activity in renal hypertensive rats by using tail-cuff method measured as post drug BP (day/h) after administration of 10 mg/kg dose po;(day/h=1/2); type: functional, Blood; in short: as §9
Rattus norvegicus [36] = assay: as §3; type: functional, Blood; remark: listed apart in the source
In short: (§10)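 Okamoto-Aoki spontaneously hypertensive rats. Compound suspended in distilled water with Tween 80, given po daily, screening dose 50 mg/kg, dose-response at 50, 30, 10 or 3 mg/kg unless stated. Systolic BP by tail-cuff plethysmography on day 1 predose and 2 h, day 3 predose and 2 h, and day 5 predose, 2 and 4 h. Reported as peak decrease on day 3 (or day 5) at 2 h ± SEM. n = 4 in screen, 4–8 per dose.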

Rattus norvegicus [37] = assay: as §5; type: functional, Blood; in short: as §10; remark: listed apart in the source
Rattus norvegicus [38] = assay: as §6; type: functional, Blood; in short: as §10; remark: listed apart in the source
Rattus norvegicus [39] = assay: as §8; type: functional, Blood; in short: as §10; remark: listed apart in the source

`CN1CCC2(CC1)Oc1ccccc1C2n1cccc1` (centres undefined) gave a BP (Canis familiaris [1]) of -29.7 mmHg, a BP (Canis familiaris [2]) of 67 mmHg and a BP (Canis familiaris [3]) of -30 mmHg. For the same compound, the BP (Canis familiaris [4]) was -38 mmHg, the BP (Canis familiaris [5]) was 57 mmHg and the BP (Canis familiaris [6]) was 52.5 mmHg. It also gave a BP (Canis familiaris [7]) of 175 mmHg, a BP (Canis familiaris [8]) of 129 mmHg and a BP (Canis familiaris [9]) of 123 mmHg. The BP (Canis familiaris [10]) was 129 mmHg, the BP (Canis familiaris [11]) was 82.3 mmHg and the BP (Canis familiaris [12]) was 117 mmHg. The Rate (Canis familiaris [13]) was 194 beats min-1, the Rate (Canis familiaris [14]) was 174 beats min-1 and the Rate (Canis familiaris [15]) was 154 beats min-1. For the same compound, the Rate (Canis familiaris [16]) was 160 beats min-1, the Rate (Canis familiaris [17]) was 113 beats min-1 and the Rate (Canis familiaris [18]) was 147 beats min-1. The dP/dt (Canis familiaris [19]) was 24.2 1/Pmax s, the dP/dt (Canis familiaris [20]) was 26.2 1/Pmax s and the dP/dt (Canis familiaris [21]) was 26 1/Pmax s. For the same compound, the dP/dt (Canis familiaris [22]) was 23.4 1/Pmax s, the BP (Canis familiaris [23]) was 58 mmHg and the BP (Canis familiaris [24]) was 48 mmHg. For the same compound, the BP (Canis familiaris [25]) was -49.2 mmHg, the BP (Canis familiaris [26]) was 53.7 mmHg and the BP (Rattus norvegicus [27]) was 184 mmHg and 170 mmHg. For the same compound, the BP (Rattus norvegicus [28]) was 190 mmHg, the BP (Rattus norvegicus [29]) was 97 mmHg and the BP (Rattus norvegicus [30]) was 196 mmHg. For the same compound, the BP (Rattus norvegicus [31]) was 202 mmHg, the BP (Rattus norvegicus [32]) was 184 mmHg and the BP (Rattus norvegicus [33]) was 183 mmHg. For the same compound, the BP (Rattus norvegicus [34]) was 206 mmHg, the BP (Rattus norvegicus [35]) was 196 mmHg and the Delta blood pressure (Rattus norvegicus [36]) was 50 mmHg. The Delta blood pressure (Rattus norvegicus [37]) was 58 mmHg, the Delta blood pressure (Rattus norvegicus [38]) was 39 mmHg and the Delta blood pressure (Rattus norvegicus [39]) was 30 mmHg.
